The nature of data set [1]: Drug degradation at pH 7.4 assessed as release of PTL after 3 hrs. The format is physicochemical. Particulars: buffer, pH 7.4, 3 h; call rule not given here.
Data set [2] can be described thus: Cytotoxicity against human HL60/A cells after 18 hrs by annexin-V labeling-based flow cytometry. The format is functional, cell-based.
The test system of another data set is HL-60. Briefly: Cytotoxicity against human HL60 cells after 18 hrs by annexin-V labeling-based flow cytometry. It counts as functional, cell-based. The conditions noted are these: HL-60, 18 h.
Data set [3] is described as follows: Cytotoxicity against human leukemia stem/progenitor cells assessed as viable CD34+ cells at 10 uM after 18 hrs by annexin-V labeling-based flow cytometry. It counts as functional, CD34+ cell.
Data set [4] can be described thus: Cytotoxicity against human leukemia stem/progenitor cells assessed as viable CD34+ cells at 5 uM after 18 hrs by annexin-V labeling-based flow cytometry. The format is functional, CD34+ cell. Put shortly: (§1)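 Primary leukemia cells from AML patient blood were treated for 18 h in serum-free IMDM, then stained with CD34-APC and CD38-PECy7 for 30 min. After washing in cold PBS, cells were labelled with Annexin-V–FITC/PI for 15 min at room temperature and read by flow cytometry. Viability of total and CD34⁺ cells was normalized to untreated controls (mean, SD).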
(A flow cytometer gives signals particle by particle.)

Data set [5] is described as follows: Cytotoxicity against human leukemia stem/progenitor cells assessed as cell viability at 5 uM after 18 hrs by annexin-V labeling-based flow cytometry. It counts as functional. Particulars: in the assay text read “leukemia cells” for “leukemia stem/progenitor cells”, read-out: Activity. Put shortly: as §1
Data set [6] in a line: Cytotoxicity against human leukemia cells assessed as cell viability at 10 uM after 18 hrs by annexin-V labeling-based flow cytometry.
Data set [7] is described as follows: Cytotoxicity against human leukemia stem/progenitor cells assessed as viable CD34+CD38- cells at 10 uM after 18 hrs by annexin-V labeling-based flow cytometry relative to control. It counts as functional.
The nature of data set [8]: Cytotoxicity against human leukemia stem/progenitor cells assessed as viable CD34+ cells at 10 uM after 18 hrs by annexin-V labeling-based flow cytometry relative to control. It counts as functional, CD34+ cell.

A value given as a limit tells only on which side of the number the result lay.

For `C/C1=C\CC[C@@]2(C)O[C@@H]2[C@H]2OC(=O)[C@@H](Cn3cc(-c4cccc(N)c4)nn3)[C@@H]2CC1`, the Drug degradation entry in [1] is “Not Active”. Besides, the IC50 in data set [2] is over 100 µM; in the data set with HL-60 it was over 50 µM.
In the same order, the values of `C/C1=C\CC[C@@]2(C)O[C@@H]2[C@H]2OC(=O)[C@@H](Cn3cc(-c4ccccc4)nn3)[C@@H]2CC1` are “Not Active”, over 100 µM and over 50 µM.
The matching figures for `C/C1=C\CC[C@@]2(C)O[C@@H]2[C@H]2OC(=O)[C@@H](Cn3cc(CCCCO)nn3)[C@@H]2CC1`: “Not Active”, over 100 µM and over 50 µM.
The matching figures for `C/C1=C\CC[C@@]2(C)O[C@@H]2[C@H]2OC(=O)[C@@H](Cn3cc(CO)nn3)[C@@H]2CC1`: “Not Active”, over 100 µM and over 50 µM.
On to `C/C1=C\CC[C@@]2(C)O[C@@H]2[C@H]2OC(=O)[C@@H](CN=[N+]=[N-])[C@@H]2CC1`, for which the Drug degradation result in [1] is “Active”. Further, the Activity in [3] is reported as 17.5%; in [4] it was 28.4%. The viability at 5 µM in data set [5] amounted to 31.5%. Also, the results for the IC50 (in data set [2]; in the data set with HL-60) were 5.9 µM and 4.3 µM, respectively. In addition, the viability at 10 µM in [6] is 22.8%.
For `C=C1C(=O)O[C@H]2[C@H]1CCC(C)=C1CC[C@@](C)(OC)[C@@H]12`, the Activity in data set [3] was found to be 2.1%; in data set [4] it was 25.5%. For the same compound, in [5], the viability at 5 µM came to 34.1%. The IC50 came to 10.2 µM in [2] and 9.9 µM in the data set with HL-60. The viability at 10 µM in data set [6] came out at 10.8%.
As for `CC1=C2CC[C@@](C)(O)[C@@H]2[C@H]2OC(=O)[C@@H](CN=[N+]=[N-])[C@@H]2CC1`, the Activity in [3] came out at 11.2%; in data set [4] it was 26.3%. For the same compound, the viability at 5 µM in data set [5] was found to be 64.3%. For the same compound, the IC50 in data set [2] amounted to 6.7 µM; in the data set on HL-60 it was 6.2 µM. Further, the viability at 10 µM in data set [6] turned out to be 53.1%.
Regarding `CC1=C2CC[C@@](C)(O)[C@@H]2[C@H]2OC(=O)[C@@H](C)[C@@H]2CC1`, the figures for the Activity in data set [3] and in [4] were 74.4% and 83.1%, respectively. Besides, in data set [5], the viability at 5 µM came out at 85%. For the same compound, the IC50 (in data set [2]; with HL-60) was over 50 µM each time. Further, in data set [6], the viability at 10 µM stood at 70.8%.
Take `C=C1C(=O)O[C@@H]2[C@@H]3[C@@H](CC[C@@]3(C)O)[C@](C)(OC)CC[C@@H]12`: the Activity in data set [3] stood at 76.3%; in data set [4], 95.8%. Besides, the viability at 5 µM in [5] is 96.5%. Moreover, the IC50 in data set [2] is 11.2 µM; with HL-60, 9.4 µM. Also, the viability at 10 µM in data set [6] came to 75.2%.
Turning to `C=C1CC[C@H]2C(=C)C(=O)O[C@@H]2[C@]2(O)[C@@H]1CC[C@@H]2C`, the values for the Activity in data set [3] and in data set [4] were 44.5% and 67.9%, respectively. Besides, in data set [5], the viability at 5 µM is 70.7%. For the same compound, the figures for the IC50 (in [2]; in the data set on HL-60) were 6.4 µM and 4.5 µM, respectively. The viability at 10 µM in data set [6] turned out to be 49.7%.
In the case of `C=C1C(=O)O[C@@H]2C=C(CCC(C)=O)[C@@H](C)CC[C@@H]12`, the values for the Activity in [3] and in data set [4] were 70.9% and 81.5%, respectively. Besides, in [5], the viability at 5 µM turned out to be 83.2%. The IC50 (in [2]; in the data set on HL-60) was over 50 µM throughout. In addition, in [6], the viability at 10 µM was determined as 72%.
As for `C=C1C(=O)O[C@@H]2[C@@H]3[C@@H](CC[C@@]3(C)O)C(=C)CC[C@@H]12`, the values for the Activity in data set [3] and in [4] were 22.6% and 53.7%, respectively. Also, in data set [5], the viability at 5 µM turned out to be 61.6%. The figures for the 50% inhibitory concentration (IC50) (in data set [2]; in the data set with HL-60) were 9.9 µM and 9.4 µM, respectively. For the same compound, the viability at 10 µM in data set [6] is 30.6%.
For the compound `C=C1C(=O)O[C@@H]2[C@@H]3[C@@H](CC[C@@]3(C)O)[C@](C)(O)CC[C@@H]12`, the Activity stood at 84.8% in [3] and 84.9% in data set [4]. The viability at 5 µM in data set [5] was determined as 88.5%. For the same compound, the figures for the IC50 (in [2]; in the data set on HL-60) were 17.9 µM and 21.9 µM, respectively. Also, in data set [6], the viability at 10 µM worked out at 89.9%.
With `C=C1CC[C@@H]2[C@](C)(CO)[C@H](O)CC[C@@]2(C)[C@@H]1C/C=C1/C(=O)OC[C@H]1O` [ANDROGRAPHOLIDE], the IC50 in data set [2] amounted to 23.3 µM; with HL-60 it was 27 µM.
On to `C=C1C(=O)O[C@@H]2[C@H]3C(C)=CC[C@@]34O[C@@]4(C)CC[C@@H]12` [ARGLABIN], for which the “fold change (FC)” value in data set [7] is 1.9; in data set [8], 1.8. In addition, the Activity in data set [3] came out at 10.7%. In data set [6], the viability at 10 µM came to 20%.
As to `C[C@@H]1CC[C@H]2[C@@H](C)C(=O)O[C@@H]3O[C@@]4(C)CC[C@@H]1[C@]32OO4` [ARTEMISININ], the IC50 (in data set [2]; in the data set on HL-60) was over 50 µM throughout.
For `C=C1C(=O)O[C@@H]2/C=C(\C)CC/C=C(\C)CC[C@@H]12` [COSTUNOLIDE], the Activity was found to be 7.5% in data set [3] and 18.8% in [4]. For the same compound, in data set [5], the viability at 5 µM is 25.8%. Further, the IC50 in data set [2] was determined as 5.8 µM; in the data set on HL-60 it was 7.7 µM. Moreover, the viability at 10 µM in data set [6] is 13.4%.
In the case of `C=C1CC[C@H]2C(=C)CC[C@H]3C(=C)C(=O)O[C@@H]3[C@@H]12` [DEHYDROCOSTUSLACTONE], the Activity was determined as 3.8% in data set [3] and 2.9% in data set [4]. Moreover, in data set [5], the viability at 5 µM amounted to 6.1%. The IC50 in data set [2] is 3.7 µM; in the data set with HL-60, 5.3 µM. In [6], the viability at 10 µM is 6.4%.
For `C=C1CC(=O)OC1=O` [ITACONIC ANHYDRIDE], the IC50 (in [2]; with HL-60) was over 50 µM each time.
Consider `CCCCC/C=C/C=C/C(=O)N1CCCC1` [SARMENTINE], for which the IC50 (in data set [2]; in the data set with HL-60) was over 50 µM each time.
With `C=C1CCOC1=O` [TULIPALINE A], the figures for the IC50 (in [2]; in the data set with HL-60) were 28.8 µM and 35 µM, respectively.

A word on the IC50: it is the concentration that inhibits the measured activity by half. Higher therefore signals a need for much substance.
